The source made the active and inactive calls.
Assays:
Assay type in all cases: cell-based
[1] = target: Histone-lysine N-methyltransferase EZH2 (Homo sapiens) (UniProt Q15910); assay: Inhibition of EZH2 in human A549 cells assessed as increase in TNF-alpha-induced IL-8 level for 24 hrs by multiplexing laser bead assay
Outline: (§1)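 A549 cells were pretreated with vehicle or UNC1999 over two four-day cycles at 2 μM. They were seeded at 3×10^4/well, rested for 4 h, then exposed for 24 h to no stimulus, 5 μg/ml E. coli LPS or 10 U/ml TNFα. Secreted cytokines in the supernatants were quantified by a 41-plex laser bead assay.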

[2] = target: Histone-lysine N-methyltransferase EZH2 (Homo sapiens) (UniProt Q15910); assay: Inhibition of EZH2 in human HeLa cells assessed as effect on IRF1 mRNA level after 6 hrs by RT-PCR analysis in presence of IFN-gamma
Outline: (§2)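 Cells were treated for two four-day cycles with 2 μM GSK343 or UNC1999, then left untreated or stimulated with human IFNγ for 6 h. mRNA was measured by reverse transcription quantitative PCR and normalized to β-actin. Three biological replicates were run per treatment group.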

[3] = target: Histone-lysine N-methyltransferase EZH2 (Homo sapiens) (UniProt Q15910); assay: Inhibition of EZH2 in human A549 cells assessed as increase in IFN-gamma-induced SUZ12-repressed ISGs mRNA level after 6 hrs by RT-PCR analysis; outline: as §2
[4] = target: Histone-lysine N-methyltransferase EZH2 (Homo sapiens) (UniProt Q15910); assay: Inhibition of EZH2 in human A549 cells assessed as decrease in H3K27me3 levels at 2 uM after 6 hrs by Western blot analysis
[5] = target: Histone-lysine N-methyltransferase EZH2 (Homo sapiens) (UniProt Q15910); assay: Inhibition of EZH2 in human HeLa cells assessed as effect on HPRT mRNA level after 6 hrs by RT-PCR analysis in presence of IFN-gamma; outline: as §2
[6] = target: Histone-lysine N-methyltransferase EZH2 (Homo sapiens) (UniProt Q15910); assay: Inhibition of EZH2 in human A549 cells assessed as increase in LPS-induced IL-8 level for 24 hrs by multiplexing laser bead assay; outline: as §1
[7] = target: Histone-lysine N-methyltransferase EZH2 (Homo sapiens) (UniProt Q15910); assay: Inhibition of EZH2 in human MCF7 cells assessed as effect on PITX2 mRNA level after 6 hrs by RT-PCR analysis
Outline: (§3)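 Cells pretreated for two 4-day cycles with 2 µM GSK343 or UNC1999, then left unstimulated or given human IFNγ for 6 h. RNA reverse-transcribed and measured by quantitative PCR, normalized to β-actin. Three biological replicates per treatment group.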

[8] = target: Histone-lysine N-methyltransferase EZH2 (Homo sapiens) (UniProt Q15910); assay: Inhibition of EZH2 in human HeLa cells assessed as effect on PITX2 mRNA level after 6 hrs by RT-PCR analysis in presence of IFN-gamma; outline: as §2
[9] = target: Histone-lysine N-methyltransferase EZH2 (Homo sapiens) (UniProt Q15910); assay: Inhibition of EZH2 in human A549 cells assessed as increase in IFN-gamma-induced CXCL10 level for 24 hrs by ELISA
Outline: (§4)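 A549 cells were pretreated for two four-day cycles with 2 μM UNC1999 or with DMSO. They were seeded at 3×10^4/well, allowed to settle for 4 h, then given the indicated concentrations of IFNγ, IL1β, LPS or TNFα for 24 h. Secreted IL6, IL8 or CXCL10 in the supernatant was measured by ELISA in duplicate. n = 3; ANOVA followed by Fisher test.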

[10] = target: Histone-lysine N-methyltransferase EZH2 (Homo sapiens) (UniProt Q15910); assay: Inhibition of EZH2 in human HeLa cells assessed as increase in IFN-gamma-induced SUZ12-repressed ISGs mRNA level after 6 hrs by RT-PCR analysis; outline: as §2
[11] = target: Histone-lysine N-methyltransferase EZH2 (Homo sapiens) (UniProt Q15910); assay: Inhibition of EZH2 in human A549 cells assessed as increase in IL-1beta-induced IL-6 level for 24 hrs by ELISA; outline: as §4
[12] = target: Histone-lysine N-methyltransferase EZH2 (Homo sapiens) (UniProt Q15910); assay: Inhibition of EZH2 in human A549 cells assessed as effect on PITX2 mRNA level after 6 hrs by RT-PCR analysis in presence of IFN-gamma; outline: as §2
[13] = target: Histone-lysine N-methyltransferase EZH2 (Homo sapiens) (UniProt Q15910); assay: Inhibition of EZH2 in human HeLa cells assessed as effect on IRF1 mRNA level after 6 hrs by RT-PCR analysis; outline: as §2
[14] = target: Histone-lysine N-methyltransferase EZH2 (Homo sapiens) (UniProt Q15910); assay: Inhibition of EZH2 in human A549 cells assessed as effect on HPRT mRNA level after 6 hrs by RT-PCR analysis; outline: as §2
[15] = target: Histone-lysine N-methyltransferase EZH2 (Homo sapiens) (UniProt Q15910); assay: Inhibition of EZH2 in human MCF7 cells assessed as effect on IRF1 mRNA level after 6 hrs by RT-PCR analysis in presence of IFN-gamma; outline: as §3
[16] = target: Histone-lysine N-methyltransferase EZH2 (Homo sapiens) (UniProt Q15910); assay: Inhibition of EZH2 in human A549 cells assessed as increase in LPS-induced VEGF-A level for 24 hrs by multiplexing laser bead assay; outline: as §1
[17] = target: Histone-lysine N-methyltransferase EZH2 (Homo sapiens) (UniProt Q15910); assay: Inhibition of EZH2 in human HeLa cells assessed as effect on PITX2 mRNA level after 6 hrs by RT-PCR analysis; outline: as §2
[18] = target: Histone-lysine N-methyltransferase EZH2 (Homo sapiens) (UniProt Q15910); assay: Inhibition of EZH2 in human A549 cells assessed as effect on PITX2 mRNA level after 6 hrs by RT-PCR analysis; outline: as §2
[19] = target: Histone-lysine N-methyltransferase EZH2 (Homo sapiens) (UniProt Q15910); assay: Inhibition of EZH2 in human MCF7 cells assessed as decrease in H3K27me3 levels at 2 uM after 6 hrs by Western blot analysis
[20] = target: Histone-lysine N-methyltransferase EZH2 (Homo sapiens) (UniProt Q15910); assay: Inhibition of EZH2 in human MCF7 cells assessed as effect on IRF1 mRNA level after 6 hrs by RT-PCR analysis; outline: as §2
[21] = target: Histone-lysine N-methyltransferase EZH2 (Homo sapiens) (UniProt Q15910); assay: Inhibition of EZH2 in human A549 cells assessed as increase in LPS-induced CSF-3 level for 24 hrs by multiplexing laser bead assay; outline: as §1
[22] = target: Histone-lysine N-methyltransferase EZH2 (Homo sapiens) (UniProt Q15910); assay: Inhibition of EZH2 in human A549 cells assessed as increase in TNF-alpha-induced VEGFA level for 24 hrs by multiplexing laser bead assay; outline: as §1
[23] = target: Histone-lysine N-methyltransferase EZH2 (Homo sapiens) (UniProt Q15910); assay: Inhibition of EZH2 in human A549 cells assessed as increase in LPS-induced TGF-A level for 24 hrs by multiplexing laser bead assay; outline: as §1
[24] = target: Histone-lysine N-methyltransferase EZH2 (Homo sapiens) (UniProt Q15910); assay: Inhibition of EZH2 in human A549 cells assessed as increase in TNF-alpha-induced IL-6 level for 24 hrs by multiplexing laser bead assay; outline: as §1
[25] = target: Histone-lysine N-methyltransferase EZH2 (Homo sapiens) (UniProt Q15910); assay: Inhibition of EZH2 in human ASPC1 cells assessed as effect on PITX2 mRNA level after 6 hrs by RT-PCR analysis in presence of IFN-gamma; outline: as §2
[26] = target: Histone-lysine N-methyltransferase EZH2 (Homo sapiens) (UniProt Q15910); assay: Inhibition of EZH2 in human ASPC1 cells assessed as increase in IFN-gamma-induced SUZ12-repressed ISGs mRNA level after 6 hrs by RT-PCR analysis; outline: as §2
[27] = target: Histone-lysine N-methyltransferase EZH2 (Homo sapiens) (UniProt Q15910); assay: Inhibition of EZH2 in human A549 cells assessed as increase in TNF-alpha-induced CCL-5 level for 24 hrs by multiplexing laser bead assay; outline: as §1

Measured: inhibition

Sequence of Histone-lysine N-methyltransferase EZH2 (Homo sapiens) (Q15910 whole entry, looked up): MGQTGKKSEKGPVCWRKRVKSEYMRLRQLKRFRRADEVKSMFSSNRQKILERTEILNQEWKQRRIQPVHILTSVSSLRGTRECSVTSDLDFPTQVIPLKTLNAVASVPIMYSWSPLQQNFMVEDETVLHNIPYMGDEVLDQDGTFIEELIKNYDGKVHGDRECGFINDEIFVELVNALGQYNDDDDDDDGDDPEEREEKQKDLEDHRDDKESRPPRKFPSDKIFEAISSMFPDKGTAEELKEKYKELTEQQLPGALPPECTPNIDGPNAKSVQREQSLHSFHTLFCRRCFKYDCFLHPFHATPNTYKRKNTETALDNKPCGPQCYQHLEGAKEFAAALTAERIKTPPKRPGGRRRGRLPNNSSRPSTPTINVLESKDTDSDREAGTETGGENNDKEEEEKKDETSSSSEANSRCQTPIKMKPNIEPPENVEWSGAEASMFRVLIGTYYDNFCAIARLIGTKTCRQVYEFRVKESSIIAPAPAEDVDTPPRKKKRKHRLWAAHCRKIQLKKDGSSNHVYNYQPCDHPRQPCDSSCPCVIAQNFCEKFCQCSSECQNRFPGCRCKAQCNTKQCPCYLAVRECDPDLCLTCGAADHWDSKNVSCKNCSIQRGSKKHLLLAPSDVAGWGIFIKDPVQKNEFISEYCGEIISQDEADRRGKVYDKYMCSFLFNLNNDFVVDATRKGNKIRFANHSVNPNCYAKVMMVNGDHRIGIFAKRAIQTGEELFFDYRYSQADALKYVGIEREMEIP

CCCc1cc(C)[nH]c(=O)c1CNC(=O)c1cc(-c2ccc(N3CCN(C(C)C)CC3)nc2)cc2c1cnn2C(C)C
inactive: [2] | [5] | [7] | [8] | [12] | [13] | [14] | [15] | [17] | [18] | [20] | [25]
active: all other assays above
